From ChEMBL document CHEMBL1139997, “Structural basis for the activity of the RSK-specific inhibitor, SL0101” (Bioorg Med Chem, 2007)
Blank lines part the entries; values can stand above or below the molecule they belong to. Calls of active or inactive are those of the source. The rule behind the calls is not given here.

Key:
[1] = Inhibition of RSK expressed in SF9 cells; design: species or system Homo sapiens
MCF7 [2] = test: Inhibition of RSK mediated mitogen-induced p140 phosphorylation in MCF7 cells pretreated at 75 uM; assay type: cell-based; settings: Homo sapiens
In short: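 MCF-7 cells were seeded at 3×10^5 per well and serum-starved 24 h. They were pre-incubated with inhibitor or vehicle (2 h per legend; methods state 4 h), then given 500 nM PMA or vehicle for 20 min. Cells were lysed in boiling SDS buffer without DTT, and lysates were normalized for total protein before immunoblotting for phospho-p140.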

Homo sapiens = species on record: Homo sapiens; test: Inhibition of RSK activity at 75 uM
MCF7 [3] = test: Antiproliferative activity against human MCF7 cells at 75 uM after 48 hrs; assay type: functional, cell-based
In short: (§1)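 MCF-7 or MCF-10A cells were seeded at 5000 per well in ATCC-recommended medium. After 24 h the medium was replaced with medium containing compound or vehicle. Viability was read 48 h later by luminescent cell-viability reagent. Results are fold proliferation as % of vehicle-treated cells, mean of n = 2 in quadruplicate ± SD. EC50 was obtained by best-fit curve analysis.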

[4] = Growth inhibition of human MCF10A cells at 75 uM 48 hrs; assay type: cell-based, MCF-10A; in short: as §1
[5] = Antiproliferative activity against human MCF10A cells up to 200 uM after 48 hrs; assay type: cell-based; settings: mcf-10a; in short: as §1
MCF7 [6] = test: Antiproliferative activity against human MCF7 cells at >100 uM after 48 hrs; assay type: functional, cell-based; in short: as §1
MCF7 [7] = test: Antiproliferative activity against human MCF7 cells at 100 uM after 48 hrs; assay type: functional; in short: as §1
[8] = Inhibition of RSK expressed in SF9 cells at 10 uM; settings: Homo sapiens
MCF7 [9] = test: Antiproliferative activity against human MCF7 cells at 15 uM; assay type: functional; in short: as §1
[10] = Antiproliferative activity against human MCF10A cells at 15 uM; assay type: cell-based; settings: mcf-10a; in short: as §1
MCF7 [11] = test: Antiproliferative activity against human MCF7 cells after 48 hrs; assay type: functional, cell-based; in short: as §1

IC50 [1]: 1.56 µM
Activity (Homo sapiens): Active
Structure (SMILES): CC(=O)O[C@@H]1[C@@H](OC(C)=O)[C@@H](O)[C@H](Oc2c(-c3ccc(O)cc3)oc3cccc(O)c3c2=O)O[C@H]1C
Activity (MCF7 [2]): Active
Activity (MCF7 [3]): Active
inhibition at 48 h, 75 µM [4]: 25%

Structure (SMILES): CC(=O)O[C@@H]1[C@@H](OC(C)=O)[C@@H](O)[C@H](Oc2c(-c3ccc(O)cc3)oc3cc(O)cc(O)c3c2=O)O[C@H]1C
Activity [5]: Not Active
Activity (MCF7 [6]): Active

IC50 [1]: 0.129 µM
Structure (SMILES): CCO[C@@H]1[C@@H](OCC)[C@@H](O)[C@H](Oc2c(-c3ccc(O)cc3)oc3cc(O)cc(O)c3c2=O)O[C@H]1C

IC50 [1]: 24.6 µM
Structure (SMILES): CC(=O)O[C@@H]1[C@@H](OC(C)=O)[C@@H](O)[C@H](Oc2c(-c3ccc(O)cc3)oc3cc(O)ccc3c2=O)O[C@H]1C
Activity (MCF7 [7]): 50%

Structure (SMILES): CC(=O)Oc1ccc(-c2oc3cc(OC(C)=O)cc(OC(C)=O)c3c(=O)c2O[C@@H]2O[C@@H](C)[C@H](OC(C)=O)[C@@H](OC(C)=O)[C@H]2OC(C)=O)cc1
inhibition [8]: 50%
Activity (MCF7 [9]): 50%
Activity [10]: Not Active

IC50 [1]: 4.37 µM
Structure (SMILES): C[C@@H]1O[C@@H](Oc2c(-c3ccc(O)cc3)oc3cc(O)cc(O)c3c2=O)[C@H](O)[C@H](O)[C@H]1O [AFZELIN]
Activity (MCF7 [11]): inactive

IC50 [1]: 13.2 µM
Activity (Homo sapiens): Active
Structure (SMILES): CC(=O)O[C@@H]1[C@@H](OC(C)=O)[C@@H](O)[C@H](Oc2c(-c3ccccc3)oc3cccc(O)c3c2=O)O[C@H]1C
inhibition (MCF7 [2]): 50%
Activity (MCF7 [3]): Active
inhibition at 48 h, 75 µM [4]: 25%

Structure (SMILES): COc1ccc(-c2oc3cc(OC)cc(OC)c3c(=O)c2O[C@@H]2O[C@@H](C)[C@H](OC(C)=O)[C@@H](OC(C)=O)[C@H]2O)cc1
Activity ([1]; Homo sapiens): inactive
